# Data published in ChEMBL document CHEMBL1629583, “Establishment of in vitro susceptibility testing methodologies and comparative activities of piperacillin in combination with the penem {beta}-lactamase inhibitor BLI-489” (2009).
# Assays:
# Format in all cases: functional
# [1] = system: Burkholderia cepacia; assay: Antimicrobial activity against Burkholderia cepacia clinical isolate after 18 to 22 hrs by broth microdilution method in presence of beta-lactamase inhibitor Tazobactam
# Method in brief: (§1)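 Piperacillin-tazobactam was tested on recent clinical isolates by CLSI broth microdilution in Mueller-Hinton II broth, with tazobactam at constant 4 μg/ml. Wells held 10^5 CFU/ml and were incubated 18 to 22 h at 35°C in ambient air. MIC was the lowest concentration with no growth visible to the unaided eye.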
# [2] = system: Haemophilus influenzae; assay: Antimicrobial activity against beta-lactamase-negative Haemophilus influenzae clinical isolate after 18 to 22 hrs by broth microdilution method in presence of beta-lactamase inhibitor BLI-489
# Method in brief: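 Haemophilus isolates were tested in Haemophilus test medium by CLSI broth microdilution. Serial piperacillin dilutions carried BLI-489 fixed at 4 μg/ml. Inoculum was 10^5 CFU/ml, incubated 18 to 22 h at 35°C in ambient air. MIC was the lowest concentration completely inhibiting growth by eye.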
# [3] = system: Moraxella catarrhalis; assay: Antimicrobial activity against Moraxella catarrhalis clinical isolate after 18 to 22 hrs by broth microdilution method in presence of beta-lactamase inhibitor BLI-489
# Method in brief: (§2)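 CLSI broth microdilution in Mueller-Hinton II broth. Serial dilutions of piperacillin were tested with BLI-489 held at a constant 4 μg/ml. Inoculum was 10^5 CFU/ml. Plates were incubated 18 to 22 h at 35°C in ambient air. MIC was the lowest concentration giving complete growth inhibition by unaided eye.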
# [4] = system: Staphylococcus aureus; assay: Antimicrobial activity against methicillin-susceptible Staphylococcus aureus clinical isolate after 18 to 22 hrs by broth microdilution method in presence of beta-lactamase inhibitor Tazobactam
# Method in brief: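 CLSI broth microdilution of piperacillin-tazobactam in Mueller-Hinton II broth with serial dilutions. Inoculum was 10^5 CFU/ml. Incubation was 18 to 22 h at 35°C in ambient air. MIC was read as the lowest concentration giving complete inhibition of growth visible to the unaided eye.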
# [5] = system: Staphylococcus epidermidis; assay: Antimicrobial activity against methicillin-resistant Staphylococcus epidermidis clinical isolate after 18 to 22 hrs by broth microdilution method in presence of beta-lactamase inhibitor BLI-489
# Method in brief: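 CLSI broth microdilution in Mueller-Hinton II broth. Antibiotic in serial dilution with the β-lactamase inhibitor held at a constant 4 μg/ml. Inoculum 10^5 CFU/ml. Incubated 18 to 22 h at 35°C in ambient air.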
# [6] = system: Streptococcus pneumoniae; assay: Antimicrobial activity against penicillin-intermediate Streptococcus pneumoniae clinical isolate after 18 to 22 hrs by broth microdilution method in presence of beta-lactamase inhibitor BLI-489
# Method in brief: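 Streptococci were tested by CLSI broth microdilution in Mueller-Hinton II broth plus 5% lysed horse blood. Piperacillin was serially diluted with BLI-489 fixed at a constant 4 μg/ml. Inoculum was 10^5 CFU/ml, with 18 to 22 h at 35°C in ambient air. MIC was the lowest concentration completely inhibiting growth by eye.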
# [7] = system: Streptococcus agalactiae; assay: Antimicrobial activity against Streptococcus agalactiae clinical isolate after 18 to 22 hrs by broth microdilution method in presence of beta-lactamase inhibitor Tazobactam
# Method in brief: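 Streptococcal isolates were tested with piperacillin-tazobactam by CLSI broth microdilution in Mueller-Hinton II broth supplemented with 5% lysed horse blood. Inoculum was 10^5 CFU/ml, incubated 18 to 22 h at 35°C in ambient air. Visual endpoint: lowest concentration with complete inhibition.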
# [8] = system: Bacteroides uniformis; assay: Antimicrobial activity against Bacteroides uniformis clinical isolate after 18 to 22 hrs by broth microdilution method in presence of beta-lactamase inhibitor BLI-489
# [9] = system: Peptostreptococcus anaerobius; assay: Antimicrobial activity against Peptostreptococcus anaerobius clinical isolate after 18 to 22 hrs by broth microdilution method in presence of beta-lactamase inhibitor BLI-489
# [10] = system: Parvimonas micra; assay: Antimicrobial activity against Peptostreptococcus micros clinical isolate after 18 to 22 hrs by broth microdilution method in presence of beta-lactamase inhibitor BLI-489
# [11] = system: Enterococcus durans; assay: Antimicrobial activity against Enterococcus durans clinical isolate after 18 to 22 hrs by broth microdilution method in presence of beta-lactamase inhibitor Tazobactam; method in brief: as §1
# [12] = system: Escherichia coli; assay: Antimicrobial activity against class A extended spectrum beta-lactamase- and class D OXA- producing Escherichia coli clinical isolate after 18 to 22 hrs by broth microdilution method in presence of beta-lactamase inhibitor BLI-489; method in brief: as §2
# [13] = system: Escherichia coli; assay: Antimicrobial activity against AmpC beta-lactamase-producing Escherichia coli clinical isolate after 18 to 22 hrs by broth microdilution method in presence of beta-lactamase inhibitor Tazobactam; method in brief: as §1
# [14] = system: Klebsiella aerogenes; assay: Antimicrobial activity against Enterobacter aerogenes clinical isolate after 18 to 22 hrs by broth microdilution method in presence of beta-lactamase inhibitor Tazobactam; method in brief: as §1
# [15] = system: Klebsiella pneumoniae; assay: Antimicrobial activity against class A extended spectrum beta-lactamase- and class D OXA- producing Klebsiella pneumoniae clinical isolate after 18 to 22 hrs by broth microdilution method in presence of beta-lactamase inhibitor BLI-489; method in brief: as §2
# [16] = system: Morganella morganii; assay: Antimicrobial activity against Morganella morganii clinical isolate after 18 to 22 hrs by broth microdilution method in presence of beta-lactamase inhibitor BLI-489; method in brief: as §2
# [17] = system: Proteus vulgaris; assay: Antimicrobial activity against Proteus vulgaris clinical isolate after 18 to 22 hrs by broth microdilution method in presence of beta-lactamase inhibitor Tazobactam
# Method in brief: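 Piperacillin-tazobactam was tested by CLSI broth microdilution in Mueller-Hinton II broth against clinical isolates. Inoculum was 10^5 CFU/ml, with 18 to 22 h incubation at 35°C in ambient air. MIC was read as the lowest concentration completely inhibiting visible growth.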
# [18] = system: Acinetobacter baumannii; assay: Antimicrobial activity against Acinetobacter baumannii clinical isolate after 18 to 22 hrs by broth microdilution method in presence of beta-lactamase inhibitor BLI-489
# Method in brief: (§3)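 CLSI broth microdilution in Mueller-Hinton II broth. Piperacillin serial dilutions were combined with BLI-489 held constant at 4 μg/ml. Inoculum was 10^5 CFU/ml. Plates were incubated 18 to 22 h at 35°C in ambient air. MIC was the lowest concentration completely inhibiting growth seen by the unaided eye. Piperacillin-tazobactam interpretive criteria were applied.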
# [19] = system: Acinetobacter johnsonii; assay: Antimicrobial activity against Acinetobacter johnsonii clinical isolate after 18 to 22 hrs by broth microdilution method in presence of beta-lactamase inhibitor BLI-489; method in brief: as §3
structure (smiles),measurement,setting,value
CCN1CCN(C(=O)N[C@@H](C(=O)N[C@@H]2C(=O)N3[C@@H]2SC(C)(C)[C@@H]3C(=O)O)c2ccccc2)C(=O)C1=O [PIPERACILLIN],MIC50,[1],4 µg/mL
same,MIC90,[1],64 µg/mL
same,MIC,[2],≤ 0.004 µg/mL
same,MIC50,[2],≤ 0.004 µg/mL
same,MIC90,[2],0.015 µg/mL
same,MIC,[3],≤ 0.004 µg/mL
same,MIC50,[3],≤ 0.004 µg/mL
same,MIC90,[3],0.015 µg/mL
same,MIC50,[4],1 µg/mL
same,MIC90,[4],2 µg/mL
same,MIC50,[5],0.5 µg/mL
same,MIC90,[5],8 µg/mL
same,MIC50,[6],0.25 µg/mL
same,MIC90,[6],1 µg/mL
same,MIC50,[7],0.12 µg/mL
same,MIC90,[7],0.25 µg/mL
same,MIC50,[8],4 µg/mL
same,MIC90,[8],8 µg/mL
same,MIC,[9],≤ 0.015 µg/mL
same,MIC50,[9],≤ 0.015 µg/mL
same,MIC90,[9],≤ 0.015 µg/mL
same,MIC,[10],≤ 0.015 µg/mL
same,MIC50,[10],≤ 0.015 µg/mL
same,MIC90,[10],≤ 0.015 µg/mL
same,MIC50,[11],4 µg/mL
same,MIC90,[11],16 µg/mL
same,MIC,[12],2 µg/mL
same,MIC50,[12],2 µg/mL
same,MIC90,[12],16 µg/mL
same,MIC50,[13],4 µg/mL
same,MIC90,[13],8 µg/mL
same,MIC50,[14],64 µg/mL
same,MIC90,[14],128 µg/mL
same,MIC50,[15],8 µg/mL
same,MIC90,[15],64 µg/mL
same,MIC50,[16],0.25 µg/mL
same,MIC90,[16],1 µg/mL
same,MIC50,[17],0.5 µg/mL
same,MIC90,[17],2 µg/mL
same,MIC50,[18],> 128 µg/mL
same,MIC90,[18],> 128 µg/mL
same,MIC50,[19],4 µg/mL
same,MIC90,[19],16 µg/mL
